Assay results from ChEMBL document CHEMBL1139076, “Structural simplification of bioactive natural products with multicomponent synthesis: dihydropyridopyrazole analogues of podophyllotoxin” (2007).

Assays:
HeLa = assay: Cytotoxicity against human HeLa cells assessed as viability at 5 uM after 48 hrs by MTT method relative to control; type: functional; conditions: read-out: Activity
In short: (§1)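 Cells treated 48 h with compound at final 5 µM. Viability was read as mitochondrial dehydrogenase activity by MTT and expressed as % of the 100% DMSO control. Values are mean ± s.d. from two experiments.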

[1] = Cytotoxicity against human MCF7AZ cells assessed as viability at 5 uM after 48 hrs by MTT method relative to control; type: functional; conditions: MCF7/AZ, read-out: Activity; in short: as §1
Jurkat [2] = assay: Cytotoxicity against human Jurkat cells assessed as viability at 5 uM after 48 hrs by MTT method relative to control; type: functional; conditions: read-out: Activity; in short: as §1
Jurkat [3] = assay: Induction of apoptosis in human Jurkat cells at 5 uM by flow cytometric annexin-V/propidium iodide assay; type: functional, cell-based; conditions: TDE = time-dependent effect
In short: (§2)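 Jurkat cells were treated for 12, 24, 36 or 48 h against a DMSO control. Apoptosis was scored by flow cytometry after annexin-V/propidium iodide staining.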

Jurkat [4] = assay: Induction of apoptosis in human Jurkat cells at 5 uM after 48 hrs by flow cytometric annexin-V/propidium iodide assay; type: functional; in short: as §2
[5] = Cytotoxicity against human MCF7AZ cells assessed as viability at 50 uM after 48 hrs by MTT method relative to control; type: functional; conditions: MCF7/AZ, read-out: Activity
In short: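 MCF7-AZ cells were exposed 48 h to compound at final 50 µM. Viability was read as mitochondrial dehydrogenase activity by MTT, relative to DMSO control.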

Jurkat [6] = assay: Induction of apoptosis in human Jurkat cells at 50 uM by flow cytometric annexin-V/propidium iodide assay; type: functional, cell-based; conditions: TDE = time-dependent effect
In short: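 Human T-cell leukemia Jurkat cells were exposed to compound alongside a DMSO control and harvested after 12, 24, 36 and 48 hours. Apoptosis was read by flow cytometry after annexin-V and propidium iodide staining.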

Jurkat [7] = assay: Induction of apoptosis in human Jurkat cells at 50 uM after 48 hrs by flow cytometric annexin-V/propidium iodide assay; type: functional; in short: as §2

SMILES | viability at 5 µM (HeLa) [%] | viability at 5 µM [1] [%] | viability at 5 µM (Jurkat [2]) [%] | Activity (Jurkat [3]) | Activity (Jurkat [4]) [%] | viability at 50 µM [5] [%] | Activity (Jurkat [6]) | Activity (Jurkat [7]) [%]
Cc1n[nH]c2c1C(c1cccc(Cl)c1)C1=C(COC1=O)N2 (stereo not given) | 43 | 54 | 76 | – | – | – | – | –
Cc1n[nH]c2c1C(c1ccccc1[N+](=O)[O-])C1=C(COC1=O)N2 (stereo not given) | 71 | 99 | 64 | – | – | – | – | –
Cc1n[nH]c2c1C(c1ccccc1Br)C1=C(COC1=O)N2 (stereo not given) | 57 | 100 | 90 | – | – | – | – | –
COc1cc([C@H]2C3=C(COC3=O)Nc3cc4c(cc32)OCO4)cc(OC)c1OC | 54 | 52 | 54 | – | – | – | – | –
Cc1n[nH]c2c1C(c1cc(Br)c(O)c(Br)c1)C1=C(COC1=O)N2 (stereo not given) | 58 | 60 | 58 | – | – | – | – | –
Cc1n[nH]c2c1C(c1ccc(C3C4=C(COC4=O)Nc4[nH]nc(C)c43)cc1)C1=C(COC1=O)N2 (stereo not given) | 56 | 99 | 96 | – | – | – | – | –
Cc1n[nH]c2c1C(C)C1=C(COC1=O)N2 (stereo not given) | 70 | 97 | 78 | – | – | – | – | –
COc1cc(C2C3=C(COC3=O)Nc3[nH]nc(C)c32)cc(Br)c1OC(C)=O (stereo not given) | 47 | 46 | 36 | – | – | – | – | –
Cc1n[nH]c2c1C(c1ccsc1)C1=C(COC1=O)N2 (stereo not given) | 98 | 100 | 82 | – | – | – | – | –
COc1cc2c(cc1OC)[C@@H](c1cc(OC)c(OC)c(OC)c1)C1=C(COC1=O)N2 | 53 | 58 | 35 | – | – | – | – | –
CSc1ccc(C2C3=C(COC3=O)Nc3[nH]nc(C)c32)cc1 (stereo not given) | 45 | 95 | 87 | – | – | – | – | –
COc1ccc(C2C3=C(COC3=O)Nc3[nH]nc(C)c32)cc1 (stereo not given) | 73 | 82 | 94 | – | – | – | – | –
COc1cc(C2C3=C(COC3=O)Nc3[nH]nc(C)c32)cc(OC)c1OC (stereo not given) | 50 | 58 | 47 | tde | 70 | – | – | –
Cc1n[nH]c2c1C(c1cccc(F)c1)C1=C(COC1=O)N2 (stereo not given) | 99 | 76 | 84 | – | – | – | – | –
Cc1n[nH]c2c1C(c1cnn(-c3ccccc3)c1Cl)C1=C(COC1=O)N2 (stereo not given) | 58 | 100 | 94 | – | – | – | – | –
COc1cc([C@@H]2c3cc4c(cc3[C@@H](O[C@@H]3O[C@@H]5CO[C@@H](C)O[C@H]5[C@H](O)[C@H]3O)[C@H]3COC(=O)[C@H]23)OCO4)cc(OC)c1O [ETOPOSIDE] | 91 | 76 | 75 | – | – | 57 | tde | 70

SMILES | viability at 5 µM (HeLa) [%] | viability at 5 µM [1] [%] | viability at 5 µM (Jurkat [2]) [%] | Activity (Jurkat [3]) | Activity (Jurkat [4]) [%] | viability at 50 µM [5] [%] | Activity (Jurkat [6]) | Activity (Jurkat [7]) [%]
Cc1nc2ccccc2nc1C1C2=C(COC2=O)Nc2[nH]nc(C)c21 (stereo not given) | 72 | 100 | 97 | – | – | – | – | –
Cc1n[nH]c2c1C(c1ccc(Br)cc1)C1=C(COC1=O)N2 (stereo not given) | 62 | 92 | 90 | – | – | – | – | –
Cc1n[nH]c2c1C(c1ccncc1)C1=C(COC1=O)N2 (stereo not given) | 94 | 100 | 92 | – | – | – | – | –
Cc1n[nH]c2c1C(c1cccs1)C1=C(COC1=O)N2 (stereo not given) | 82 | 98 | 74 | – | – | – | – | –
Cc1n[nH]c2c1C(c1cccnc1)C1=C(COC1=O)N2 (stereo not given) | 69 | 96 | 88 | – | – | – | – | –
COc1ccc(C2C3=C(COC3=O)Nc3[nH]nc(C)c32)cc1OC (stereo not given) | 73 | 95 | 88 | – | – | – | – | –
Cc1n[nH]c2c1C(c1ccc(N(C)C)c(Br)c1)C1=C(COC1=O)N2 (stereo not given) | 55 | 59 | 34 | – | – | – | – | –
Cc1n[nH]c2c1C(c1ccc(OC(F)(F)F)cc1)C1=C(COC1=O)N2 (stereo not given) | 97 | 84 | 97 | – | – | – | – | –
Cc1n[nH]c2c1C(c1ccc(Cl)c(Cl)c1)C1=C(COC1=O)N2 (stereo not given) | 88 | 56 | 71 | – | – | – | – | –
COc1cc(C2C3=C(COC3=O)Nc3[nH]nc(C)c32)cc([N+](=O)[O-])c1O (stereo not given) | 78 | 89 | 90 | – | – | – | – | –
CCOc1c(Br)cc(C2C3=C(COC3=O)Nc3[nH]nc(C)c32)cc1OC (stereo not given) | 52 | 49 | 28 | – | – | – | – | –
C=C(C)[C@@H]1CC=C(C2C3=C(COC3=O)Nc3[nH]nc(C)c32)CC1 (stereo not given in full) | 95 | 91 | 89 | – | – | – | – | –
Cc1n[nH]c2c1C(c1cccc(Br)c1)C1=C(COC1=O)N2 (stereo not given) | 51 | 63 | 68 | tde | 70 | – | – | –
Cc1n[nH]c2c1C(c1c(C)nc3sccn13)C1=C(COC1=O)N2 (stereo not given) | 84 | 100 | 85 | – | – | – | – | –
COc1cc([C@@H]2c3cc4c(cc3[C@H](O)[C@H]3COC(=O)[C@H]23)OCO4)cc(OC)c1OC [PODOFILOX] | 19 | 55 | 18 | tde | 70 | – | – | –
Cc1n[nH]c2c1C(c1ccccc1)C1=C(COC1=O)N2 (stereo not given) | 74 | 84 | 87 | – | – | – | – | –
